Data as given in publication PMC11265520 (RSC Advances, 2024).
Read-outs that look alike come from different tables or passages of the source.

Columns and labels:
[1] = test system: breast cancer cells MCF-7; assay: MTT antiproliferative assay, MCF-7 under normoxia and hypoxia; assay type: cell-based, human; conditions: for IC50: Homo sapiens; for HCR, hypoxic cytotoxicity ratio: IC50(N)/IC50(H): MCF-7; for antiproliferative activity, in words: MCF-7, Table 3
Summary of the method: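 MTT assay on MCF-7 cells grown in high-glucose DMEM with 10% FBS, penicillin and streptomycin at 37 °C and 5% CO2. Cells were seeded at 40 000 per well, and test compound (10 mM DMSO stock) was added after 24 h; controls got solvent. Cells were kept under normoxia (21% O2) or hypoxia (1% O2). IC50 is mean ± S.D. of 3 experiments; HCR = IC50(N)/IC50(H).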

[2] = test system: Capan-1; assay: Antiproliferative assay, Capan-1; assay type: cell-based; conditions: Homo sapiens, CAPAN-1, read-out: IC50 Capan-1
[3] = test system: HCT-116; assay: Antiproliferative assay, HCT-116; assay type: cell-based; conditions: Homo sapiens, HCT-116, read-out: IC50 HCT-116
[4] = test system: LN229; assay: Antiproliferative assay, LN229; assay type: cell-based; conditions: Homo sapiens, LN-229, read-out: IC50 LN229
[5] = test system: NCI-H1975; assay: Antiproliferative assay, NCI-H1975; assay type: cell-based; conditions: Homo sapiens, NCI-H1975, read-out: IC50 NCI-H1975
[6] = test system: DND-41; assay: Antiproliferative assay, DND-41; assay type: cell-based; conditions: Homo sapiens, DND41, read-out: IC50 DND-41
[7] = test system: HL-60; assay: Antiproliferative assay, HL-60; assay type: cell-based; conditions: Homo sapiens, HL-60, read-out: IC50 HL-60
[8] = test system: K562; assay: Antiproliferative assay, K562; assay type: cell-based; conditions: Homo sapiens, K562, read-out: IC50 K562
[9] = test system: Z138; assay: Antiproliferative assay, Z138; assay type: cell-based; conditions: Homo sapiens, Z-138, read-out: IC50 Z138
[10] = target: hCA I (Homo sapiens, UniProt P00915); assay: Stopped flow CO2 hydrase assay, hCA I; assay type: biochemical
hCA I, sequence (P00915 whole entry): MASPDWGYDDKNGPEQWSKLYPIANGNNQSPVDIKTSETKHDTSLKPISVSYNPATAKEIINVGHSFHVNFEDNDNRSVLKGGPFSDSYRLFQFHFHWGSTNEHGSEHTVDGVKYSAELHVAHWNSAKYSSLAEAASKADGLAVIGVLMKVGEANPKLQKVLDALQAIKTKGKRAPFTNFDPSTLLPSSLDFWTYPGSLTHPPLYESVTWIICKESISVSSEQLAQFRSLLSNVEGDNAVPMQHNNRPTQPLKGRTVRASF

[11] = target: hCA II (Homo sapiens, UniProt P00918); assay: Stopped flow CO2 hydrase assay, hCA II; assay type: biochemical
[12] = target: hCA IX (Homo sapiens, UniProt Q16790); assay: biochemical; assay type: biochemical
[13] = target: hCA XII (Homo sapiens, UniProt O43570); assay: Stopped flow CO2 hydrase assay, hCA XII; assay type: biochemical
hCA XII, sequence (O43570 25-354): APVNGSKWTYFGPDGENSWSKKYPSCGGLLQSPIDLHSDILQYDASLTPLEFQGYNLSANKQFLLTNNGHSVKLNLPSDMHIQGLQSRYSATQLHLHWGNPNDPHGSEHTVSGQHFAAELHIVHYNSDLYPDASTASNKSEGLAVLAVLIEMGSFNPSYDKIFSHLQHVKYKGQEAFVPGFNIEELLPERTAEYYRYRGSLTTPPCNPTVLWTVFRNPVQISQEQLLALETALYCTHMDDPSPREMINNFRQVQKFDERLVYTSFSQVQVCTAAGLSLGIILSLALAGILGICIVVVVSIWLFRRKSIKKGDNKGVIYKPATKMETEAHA

[14] = test system: panel of tumor cell lines; assay: Antiproliferative activity over the panel of tumor cell lines; assay type: cell-based, human; conditions: for IC50: Homo sapiens
[15] = read-out: IC50 range over the tested tumor cell lines

| SMILES | IC50 ([1]; MCF7, read-out: IC50 H) [nM] | IC50 ([1]; MCF7, read-out: IC50 N) [nM] | HCR, hypoxic cytotoxicity ratio: IC50(N)/IC50(H) [1] | IC50 [2] [nM] | IC50 [3] [nM] | IC50 [4] [nM] | IC50 [5] [nM] | IC50 [6] [nM] | IC50 [7] [nM] | IC50 [8] [nM] | IC50 [9] [nM] | Ki [10] [nM] | Ki [11] [nM] | Ki [12] [nM] | Ki [13] [nM] | also measured |
| --- | --- | --- | --- | --- | --- | --- | --- | --- | --- | --- | --- | --- | --- | --- | --- | --- |
| N#Cc1c(-c2ccccc2)[n+]([O-])c2cc(S(N)(=O)=O)ccc2[n+]1[O-] [Compound 7a, 3-Phenyl-6-sulfamoylquinoxaline-2-carbonitrile 1,4-dioxide] | 900 ± 300 | 3500 ± 200 | 3.9 | 7500 ± 400 | 47900 ± 2300 | 38800 ± 1900 | 19900 ± 900 | 800 ± 50 | 2300 ± 100 | 10800 ± 500 | 8700 ± 400 | 49.1 ± 3 | 2.7 ± 0.2 | 2400 ± 96 | 89 ± 7 | – |
| N#Cc1c(-c2ccc(Cl)cc2)[n+]([O-])c2cc(S(N)(=O)=O)ccc2[n+]1[O-] [Compound 7b, 3-(4-Chlorophenyl)-6-sulfamoylquinoxaline-2-carbonitrile 1,4-dioxide] | 800 ± 200 | 1800 ± 200 | 2.2 | 1800 ± 100 | 34300 ± 1700 | 24000 ± 1200 | 13900 ± 700 | 5400 ± 300 | 2000 ± 100 | 29700 ± 1500 | 2500 ± 200 | 53.7 ± 1.5 | 5.1 ± 0.3 | 429 ± 21 | 178 ± 9 | enhancement of cytotoxicity compared to unsubstituted analogue 7a ([14]; all tested cell lines except DND-41): 1.2 to 6.8 times |
| N#Cc1c(-c2ccco2)[n+]([O-])c2cc(S(N)(=O)=O)ccc2[n+]1[O-] [Compound 7c, 3-(Furan-2-yl)-6-sulfamoylquinoxaline-2-carbonitrile 1,4-dioxide] | > 25000 | > 25000 | – | > 100000 | > 100000 | > 100000 | > 100000 | > 100000 | > 100000 | > 100000 | > 100000 | 38 ± 1.1 | 4.4 ± 0.2 | > 10000 | > 10000 | antiproliferative activity, in words [1]: complete loss of activity; activity against CA IX, in words [12]: complete loss of activity; activity against CA XII, in words [13]: inactive |
| N#Cc1c(-c2cccs2)[n+]([O-])c2cc(S(N)(=O)=O)ccc2[n+]1[O-] [Compound 7d, 6-Sulfamoyl-3-(thiophen-2-yl)quinoxaline-2-carbonitrile 1,4-dioxide] | > 25000 | > 25000 | – | > 100000 | > 100000 | 98800 ± 4900 | > 100000 | 44800 ± 2200 | 72400 ± 3600 | > 100000 | > 100000 | – | – | – | – | antiproliferative activity, in words [1]: complete loss of activity; Ki ([10]; read-out: Ki hCA I, mean from three experiments, stopped flow CO2 hydrase assay): 41.7 ± 2 nM; Ki ([11]; read-out: Ki hCA II, mean from three experiments, stopped flow CO2 hydrase assay): 4.2 ± 0.1 nM; activity against CA IX, in words [12]: complete loss of activity; Ki ([12]; read-out: Ki hCA IX, mean from three experiments, stopped flow CO2 hydrase assay): > 10000 nM |
| CCOC(=O)c1c(-c2ccccc2)[n+]([O-])c2cc(S(N)(=O)=O)ccc2[n+]1[O-] [Compound 7e, 2-(Ethoxycarbonyl)-3-phenyl-6-sulfamoylquinoxaline 1,4-dioxide] | 900 ± 60 | 4000 ± 600 | 4.7 | 6000 ± 300 | > 100000 | 87000 ± 4300 | 47400 ± 2300 | 28200 ± 1400 | 52700 ± 2600 | 52600 ± 2100 | 15300 ± 800 | 42.4 ± 1.9 | 5.4 ± 0.3 | 257 ± 14 | 252 ± 14 | – |
| CCOC(=O)c1c(C)[n+]([O-])c2cc(S(N)(=O)=O)ccc2[n+]1[O-] [Compound 7f, 2-(Ethoxycarbonyl)-3-methyl-6-sulfamoylquinoxaline 1,4-dioxide] | 4300 ± 300 | 10500 ± 1200 | 2.4 | 1700 ± 100 | 2700 ± 100 | 35900 ± 1800 | 33300 ± 1700 | 10300 ± 500 | 32600 ± 1600 | 26000 ± 1300 | 3300 ± 1700 | 63 ± 3.1 | 8 ± 0.3 | > 10000 | 56.4 ± 4 | activity against CA IX, in words [12]: did not exhibit any inhibitory activity; enhancement of tumor cell growth inhibition compared to compound 7e ([14]; Table 4 cell lines): 1.4–40 times |
| NS(=O)(=O)c1ccc2c(c1)[n+]([O-])c(C(F)(F)F)c(C(=O)c1ccccc1)[n+]2[O-] [Compound 7h, 2-Benzoyl-6-sulfamoyl-3-(trifluoromethyl)quinoxaline 1,4-dioxide] | 800 ± 50 | 1100 ± 100 | 1.4 | 1400 ± 70 | 1300 ± 80 | 1400 ± 30 | 1900 ± 100 | 2100 ± 200 | 1800 ± 100 | 1900 ± 200 | 1900 ± 100 | 51.5 ± 3.2 | 4.8 ± 0.3 | > 10000 | 143 ± 11 | IC50 [14, 15]: 1300 to 2100 nM; IC50 ([14]; read-out: IC50 range, all cell lines): 1100 to 2100 nM; higher activity compared to other analogs ([14]; against most tumor cells): 1.5–20 times |
| N#Cc1c(-c2ccccc2)[n+]([O-])c2ccc(S(N)(=O)=O)cc2[n+]1[O-] [Compound 8a, 3-Phenyl-7-sulfamoylquinoxaline-2-carbonitrile 1,4-dioxide] | 1300 ± 300 | 4800 ± 200 | 3.7 | – | – | – | – | – | – | – | – | 60.7 ± 2.6 | 4.4 ± 0.1 | > 10000 | 111 ± 9.7 | – |
| N#Cc1c(-c2ccc(Cl)cc2)[n+]([O-])c2ccc(S(N)(=O)=O)cc2[n+]1[O-] [Compound 8b, 3-(4-Chlorophenyl)-7-sulfamoylquinoxaline-2-carbonitrile 1,4-dioxide] | – | – | – | – | – | – | – | – | – | – | – | 40.3 ± 3.1 | 5 ± 0.4 | > 10000 | 133 ± 12 | – |
| CC(=O)c1c(C)[n+]([O-])c2ccc(S(N)(=O)=O)cc2[n+]1[O-] [Compound 8g, 2-Acetyl-3-methyl-7-sulfamoylquinoxaline 1,4-dioxide] | 2800 ± 400 | 11700 ± 1200 | 4.2 | – | – | – | – | – | – | – | – | – | – | – | – | – |
| COc1cccc2c1C(=O)c1c(O)c3c(c(O)c1C2=O)C[C@@](O)(C(=O)CO)C[C@@H]3O[C@H]1C[C@H](N)[C@H](O)[C@H](C)O1 [DOXO, doxorubicin, reference compound] | 400 ± 30 | 300 ± 30 | 0.7 | – | – | – | – | – | – | – | – | – | – | – | – | – |
| COc1cc([C@@H]2c3cc4c(cc3[C@@H](O[C@@H]3O[C@@H]5CO[C@@H](C)O[C@H]5[C@H](O)[C@H]3O)[C@H]3COC(=O)[C@H]23)OCO4)cc(OC)c1O [Etoposide, etoposide, reference compound] | – | – | – | 130 ± 10 | 2300 ± 100 | 1700 ± 100 | 1100 ± 100 | 290 ± 10 | 700 ± 40 | 1200 ± 60 | 300 ± 20 | – | – | – | – | IC50 [14, 15]: 130 to 2300 nM |
| Nc1n[n+]([O-])c2ccccc2[n+]1[O-] [TPZ, Tirapazamine, reference compound] | 4500 ± 1100 | 24200 ± 3300 | 5.4 | – | – | – | – | – | – | – | – | – | – | – | – | – |
